Results published in ChEMBL document CHEMBL4261563, “Synthesis and in vitro evaluation of substituted 3-cinnamoyl-4-hydroxy-pyran-2-one (CHP) in pursuit of new potential antituberculosis agents” (Medchemcomm, 2018).
≈ marks a conversion by molar mass, not a printed value.

Legend:
[1] = test system: Mycobacterium tuberculosis; experiment: Antitubercular activity against Mycobacterium tuberculosis H37Rv after 2 weeks by broth microdilution method; format: functional; conditions: 336 h
Outline: (§1)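 Middlebrook 7H9 broth microdilution with 10% ADC, compounds at […] μg ml−1 in duplicate. Each well received mid-log M. tuberculosis H37Rv at ∼1 × 10^5 CFU ml−1, checked by plating 10-fold dilutions on 7H11 agar (37 °C, read at four weeks). Drug-free broth was the negative control. MIC was the lowest concentration (μg ml−1) preventing visible growth after two weeks.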

[2] = test system: Mycolicibacterium smegmatis; experiment: Antimycobacterial activity against Mycobacterium smegmatis after 72 hrs by broth microdilution method; format: functional
HEK293 = experiment: Cytotoxicity against HEK293 cells by MTT assay; format: cell-based, Homo sapiens; conditions: for IC50: Homo sapiens, HEK293; for Activity: human, hek293
Outline: (§2)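 HEK-293 (from NCCS, Pune) treated at 1, 20, 40 and 80 μM, then at 100 μM. Percentage growth inhibition measured by MTT assay. IC50 assigned from whether inhibition reached ≥50% at 100 μM, the highest concentration tested.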

[3] = test system: Mycobacterium tuberculosis; experiment: Antitubercular activity against Mycobacterium tuberculosis H37Rv; format: functional; outline: as §1
[4] = Selectivity ratio of MIC for Mycobacterium smegmatis to MIC for Mycobacterium tuberculosis H37Rv; format: functional
Micrococcus luteus = experiment: Antibacterial activity against Micrococcus luteus ATCC 10240 after 24 hrs by broth microdilution method; format: functional; conditions: ATCC 10240, 24 h
Outline: (§3)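 Strains revived on Mueller Hinton agar, 37 °C for 24 h. MIC by broth microdilution in MH broth, read after 24 h at 37 °C by visual turbidity, highest concentration tested 128 μg ml−1. Levofloxacin as positive control.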

Staphylococcus aureus = experiment: Antibacterial activity against Staphylococcus aureus ATCC 25923 after 24 hrs by broth microdilution method; format: functional; conditions: ATCC 25923, 24 h; outline: as §3
Klebsiella pneumoniae = experiment: Antibacterial activity against Klebsiella pneumoniae ATCC BAA-2146 after 24 hrs by broth microdilution method; format: functional; conditions: ATCC BAA-2146, 24 h; outline: as §3
Escherichia coli = experiment: Antibacterial activity against Escherichia coli ATCC 10536 after 24 hrs by broth microdilution method; format: functional; conditions: ATCC 10536, 24 h; outline: as §3
Enterococcus faecalis = experiment: Antibacterial activity against Enterococcus faecalis ATCC 51299 after 24 hrs by broth microdilution method; format: functional; conditions: ATCC 51299, 24 h; outline: as §3
Pseudomonas aeruginosa = experiment: Antibacterial activity against Pseudomonas aeruginosa ATCC 10145 after 24 hrs by broth microdilution method; format: functional; conditions: ATCC 10145, 24 h; outline: as §3
[5] = test system: Staphylococcus epidermidis; experiment: Antibacterial activity against Staphylococcus epidermidis ATCC 12228 after 24 hrs by broth microdilution method; format: functional; conditions: ATCC 12228, 24 h; outline: as §3
Bacillus subtilis = experiment: Antibacterial activity against Bacillus subtilis ATCC 11774 after 24 hrs by broth microdilution method; format: functional; conditions: ATCC 11774, 24 h; outline: as §3
[6] = Cytotoxicity against HEK293 cells assessed as growth inhibition at 100 uM by MTT assay relative to control; format: cell-based; conditions: human, read-out: GI; outline: as §2
[7] = Cytotoxicity against human PC3 cells assessed as growth inhibition at 100 uM by MTT assay relative to control; format: cell-based, PC-3; conditions: read-out: GI
Outline: (§4)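 HCT-116, MCF-7 and PC-3 cells (from NCI, USA) exposed to double dilutions from 0.0 to 100 μM. Growth inhibition measured by MTT cell viability assay. Results given as mean ± standard deviation of percentage growth inhibition.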

[8] = Cytotoxicity against human MCF7 cells assessed as growth inhibition at 100 uM by MTT assay relative to control; format: cell-based; conditions: read-out: GI; outline: as §4
HCT-116 = experiment: Cytotoxicity against human HCT116 cells assessed as growth inhibition by MTT assay; format: cell-based; conditions: for Activity: human, hct-116; outline: as §4
PC-3 = experiment: Cytotoxicity against human PC3 cells assessed as growth inhibition by MTT assay; format: cell-based; conditions: for Activity: human, pc-3; outline: as §4
[9] = Cytotoxicity against human HCT116 cells assessed as growth inhibition at 100 uM by MTT assay relative to control; format: cell-based, HCT-116; conditions: read-out: GI; outline: as §4
MCF7 = experiment: Cytotoxicity against human MCF7 cells assessed as growth inhibition by MTT assay; format: cell-based; conditions: for Activity: human, mcf7; outline: as §4

Structure (SMILES) | MIC [1] [µg/mL] | MIC ([2]; read-out: MIC) [µg/mL] | IC50 (HEK293) [µM] | other results
CC[C@@H](CO)NCCN[C@@H](CC)CO [ETHAMBUTOL] | 2.5 (≈ 12.2 µM) |  |  | 
Cc1cc(O)c(C(=O)/C=C/c2cccc(C(F)(F)F)c2)c(=O)o1 | 256 (≈ 790 µM) | > 128 | > 100 | 
Cc1cccc(/C=C/C(=O)c2c(O)cc(C)oc2=O)c1 | 32 (≈ 118 µM) | > 128 | 100 | 
Cc1cc(O)c(C(=O)/C=C/c2cccc(O)c2)c(=O)o1 | 8 to 16 (≈ 29.4 to 58.8 µM) | > 128 | > 100 | 
NNC(=O)c1ccncc1 [ISONIAZID] | 0.312 (≈ 2.28 µM) |  |  | MIC [2]: 25 µg/mL (≈ 182 µM); MIC [3]: 0.02 µg/mL (≈ 0.146 µM); Selectivity ratio [4]: 1000
Cc1cc(O)c(C(=O)/C=C/c2cc(Br)cs2)c(=O)o1 | 4 to 8 (≈ 11.7 to 23.4 µM) | > 128 | 100 | 
Cc1cc(O)c(C(=O)/C=C/c2ccco2)c(=O)o1 | 16 to 32 (≈ 65 to 130 µM) | > 128 |  | 
COc1ccccc1/C=C/C(=O)c1c(O)cc(C)oc1=O | 32 to 64 (≈ 112 to 224 µM) | > 128 |  | 
COc1cc(/C=C/C(=O)c2c(O)cc(C)oc2=O)ccc1O | 32 (≈ 106 µM) | > 128 | > 100 | 
Cc1cc(O)c(C(=O)/C=C/c2ccc(C(F)(F)F)cc2)c(=O)o1 | 256 (≈ 790 µM) | > 128 | 100 | 
Cc1cc(O)c(C(=O)/C=C/c2ccccc2Cl)c(=O)o1 | 16 (≈ 55 µM) | > 128 | > 100 | 
C[C@H]1COc2c(N3CCN(C)CC3)c(F)cc3c(=O)c(C(=O)O)cn1c23.C[C@H]1COc2c(N3CCN(C)CC3)c(F)cc3c(=O)c(C(=O)O)cn1c23.O [LEVOFLOXACIN] | 2.5 | 2.5 |  | MIC (Micrococcus luteus): 0.078 µg/mL; MIC (Staphylococcus aureus): 0.078 to 0.156 µg/mL; MIC (Klebsiella pneumoniae): 0.625 to 1.25 µg/mL; MIC (Escherichia coli): 0.078 µg/mL; MIC (Enterococcus faecalis): 0.156 µg/mL; MIC (Pseudomonas aeruginosa): 0.312 to 0.625 µg/mL; MIC [5]: 0.039 to 0.078 µg/mL; MIC (Bacillus subtilis): 0.39 µg/mL
COc1cc(/C=C/C(=O)c2c(O)cc(C)oc2=O)cc(OC)c1OC | 8 (≈ 23.1 µM) | > 128 | 100 | 
COc1cc(C(F)(F)F)ccc1/C=C/C(=O)c1c(O)cc(C)oc1=O | 256 (≈ 723 µM) | > 128 | 100 | 
CCOc1cccc(/C=C/C(=O)c2c(O)cc(C)oc2=O)c1 | 4 (≈ 13.3 µM) | > 128 | 80 to 100 | inhibition at 100 µM [6]: 67 to 70%; MIC (Micrococcus luteus): > 128 µg/mL; MIC (Staphylococcus aureus): > 128 µg/mL; inhibition at 100 µM [7]: 67 to 70%; MIC (Klebsiella pneumoniae): 128 µg/mL (≈ 426 µM); inhibition at 100 µM [8]: 67 to 70%; MIC (Escherichia coli): > 128 µg/mL; IC50 (HCT-116; Homo sapiens, HCT-116): 80 µM; Activity (HCT-116): Dose-dependent effect; MIC (Enterococcus faecalis): > 128 µg/mL; MIC (Pseudomonas aeruginosa): > 128 µg/mL; Activity (HEK293): Dose-dependent effect; IC50 (PC-3; Homo sapiens, PC-3): 80 µM; Activity (PC-3): Dose-dependent effect; MIC [5]: > 128 µg/mL; MIC (Bacillus subtilis): > 128 µg/mL; inhibition at 100 µM [9]: 67 to 70%; IC50 (MCF7; Homo sapiens, MCF7): 80 µM; Activity (MCF7): Dose-dependent effect
Cc1cc(O)c(C(=O)/C=C/c2ccccc2O)c(=O)o1 | 8 to 16 (≈ 29.4 to 58.8 µM) | > 128 |  | 
CCOc1ccc(/C=C/C(=O)c2c(O)cc(C)oc2=O)cc1 | 256 (≈ 852 µM) | > 128 |  | 
Cc1cc(O)c(C(=O)/C=C/c2cccc(Br)c2)c(=O)o1 | 4 to 8 (≈ 11.9 to 23.9 µM) | > 128 | 100 | 
COc1ccc(/C=C/C(=O)c2c(O)cc(C)oc2=O)cc1 | 32 (≈ 112 µM) | > 128 | 100 | 
Cc1cc(O)c(C(=O)/C=C/c2ccccc2C(F)(F)F)c(=O)o1 | 8 (≈ 24.7 µM) | > 128 |  | 
COc1ccc(OC)c(/C=C/C(=O)c2c(O)cc(C)oc2=O)c1 | 4 to 8 (≈ 12.6 to 25.3 µM) | > 128 | 100 | 
CN[C@@H]1[C@H](O[C@H]2[C@H](O[C@H]3[C@H](O)[C@@H](O)[C@H](N=C(N)N)[C@@H](O)[C@@H]3N=C(N)N)O[C@@H](C)[C@]2(O)C=O)O[C@@H](CO)[C@H](O)[C@H]1O [STREPTOMYCIN] | 1.25 (≈ 2.15 µM) |  |  | 
COc1cccc(/C=C/C(=O)c2c(O)cc(C)oc2=O)c1 | 8 to 16 (≈ 27.9 to 55.9 µM) | > 128 |  | 
Cc1cc(O)c(C(=O)/C=C/c2ccccc2)c(=O)o1 | 4 (≈ 15.6 µM) | > 128 |  | inhibition at 100 µM [6]: 38 to 44%; MIC (Micrococcus luteus): > 128 µg/mL; MIC (Staphylococcus aureus): > 128 µg/mL; inhibition at 100 µM [7]: 38 to 44%; MIC (Klebsiella pneumoniae): 128 µg/mL (≈ 499 µM); inhibition at 100 µM [8]: 38 to 44%; MIC (Escherichia coli): > 128 µg/mL; Activity (HCT-116): Dose-dependent effect; MIC (Enterococcus faecalis): > 128 µg/mL; MIC (Pseudomonas aeruginosa): > 128 µg/mL; Activity (HEK293): Dose-dependent effect; Activity (PC-3): Dose-dependent effect; MIC [5]: > 128 µg/mL; MIC (Bacillus subtilis): > 128 µg/mL; inhibition at 100 µM [9]: 50%; Activity (MCF7): Dose-dependent effect
Cc1cc(O)c(C(=O)/C=C/c2ccc(Br)cc2)c(=O)o1 | 8 to 16 (≈ 23.9 to 47.7 µM) | > 128 | 100 | 
Cc1cc(O)c(C(=O)/C=C/c2ccsc2)c(=O)o1 | 32 to 64 (≈ 122 to 244 µM) | > 128 |  | 
CO[C@H]1/C=C/O[C@@]2(C)Oc3c(C)c(O)c4c(O)c(c(/C=N/N5CCN(C)CC5)c(O)c4c3C2=O)NC(=O)/C(C)=C\C=C\[C@H](C)[C@H](O)[C@@H](C)[C@@H](O)[C@@H](C)[C@H](OC(C)=O)[C@@H]1C [RIFAMPIN] | 0.078 (≈ 0.0948 µM) |  |  | MIC [3]: 0.2 µg/mL (≈ 0.243 µM); Selectivity ratio [4]: 500
Cc1ccc(/C=C/C(=O)c2c(O)cc(C)oc2=O)cc1 | 8 (≈ 29.6 µM) | > 128 | > 100 | 
Cc1cc(O)c(C(=O)/C=C/c2ccc(O)cc2)c(=O)o1 | 64 (≈ 235 µM) | > 128 |  | 
COc1cc(OC)c(OC)cc1/C=C/C(=O)c1c(O)cc(C)oc1=O | 8 (≈ 23.1 µM) | > 128 | 100 | 
